Assay outcomes: PubChem, Johns Hopkins Ion Channel Center
TRPC6 inh: inhibitors of mouse TRPC6 channel. B-score at 10 µM. 1.1% of 310,000 active. HEK293-TRPC6, membrane potential dye, ACh-evoked depolarization; stronger effect = lower value. AID 2553. Q61143;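 active = B-score under library mean minus 3 SD, initial fluorescence not abnormally high, positive integrated signal ratio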;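 also: B-score derived from integrated fluorescence ratio over the kinetic read; more negative B-score means stronger inhibition of depolarization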
Target sequence (Q61143 whole entry, looked up): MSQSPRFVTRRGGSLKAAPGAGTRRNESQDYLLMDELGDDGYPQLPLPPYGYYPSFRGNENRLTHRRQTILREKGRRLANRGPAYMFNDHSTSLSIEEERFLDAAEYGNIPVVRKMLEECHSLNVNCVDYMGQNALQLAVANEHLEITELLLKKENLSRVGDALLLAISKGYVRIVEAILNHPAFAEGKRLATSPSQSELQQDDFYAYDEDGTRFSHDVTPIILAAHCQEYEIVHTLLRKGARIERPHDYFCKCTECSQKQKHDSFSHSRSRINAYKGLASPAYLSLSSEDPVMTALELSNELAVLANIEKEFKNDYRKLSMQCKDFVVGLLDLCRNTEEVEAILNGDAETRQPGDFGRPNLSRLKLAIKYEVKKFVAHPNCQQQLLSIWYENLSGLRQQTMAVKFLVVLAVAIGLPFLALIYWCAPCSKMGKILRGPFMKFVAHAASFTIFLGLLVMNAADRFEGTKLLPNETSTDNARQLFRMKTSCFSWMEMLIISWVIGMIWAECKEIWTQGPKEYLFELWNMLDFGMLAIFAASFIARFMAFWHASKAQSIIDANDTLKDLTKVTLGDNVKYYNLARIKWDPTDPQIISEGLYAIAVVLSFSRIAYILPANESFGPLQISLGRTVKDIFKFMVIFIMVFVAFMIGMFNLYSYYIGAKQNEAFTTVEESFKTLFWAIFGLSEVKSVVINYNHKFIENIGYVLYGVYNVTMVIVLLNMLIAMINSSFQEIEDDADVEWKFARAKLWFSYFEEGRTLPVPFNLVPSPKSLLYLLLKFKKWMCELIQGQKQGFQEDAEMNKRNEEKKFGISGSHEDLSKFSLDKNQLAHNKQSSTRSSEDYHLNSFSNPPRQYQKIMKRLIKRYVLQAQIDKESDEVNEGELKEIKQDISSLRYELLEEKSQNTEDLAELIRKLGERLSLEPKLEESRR
TRPC6 act: mouse TRPC6 channel activation. Q61143. HEK293-TRPC6 membrane potential dye fluorescence; stronger effect = higher value. B-score at 10 µM. 0.13% of 310,000 active;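 active = B-score of the integrated fluorescence ratio above library mean plus 3 SD, and starting fluorescence ratio within library mean plus 5 SD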;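 also: higher score means more depolarization so channel activation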
TRPC4 act: TRPC4 (mouse) channel activation; Q9QUQ5; HEK293 TRPC4beta/mu-opioid, Fluo4 calcium fluorescence; stronger effect = higher value; B-score at 10 µM; 0.49% of 310,000 active; AID 2237;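 active = B-score above 5 SD of library B-scores, and initial fluorescence ratio not above library mean plus 5 SD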;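 also: positive B-score marks a calcium rise read as TRPC4 activation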
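Assay system: HEK293 stable line with TRPC4beta plus mu-opioid receptor. Times: dye 45 min RT, read 110 s. Measured by: kinetic Fluo4 calcium fluorescence. Measure: B score of integrated ratio. Controls: assay buffer as low control, maximal DAMGO as high control.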
TRPC4 inh: TRPC4 (mouse) channel inhibition | Q9QUQ5 | HEK293 TRPC4beta/mu-opioid, DAMGO-evoked Fluo4 calcium flux; stronger effect = lower value | B-score at 10 µM | 0.39% of 300,000 active | AID 2247;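 active = B-score over 3 SD under the library average, no early fluorescence shift, positive overall ratio signal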
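material = TRPC4beta/mu-opioid receptor HEK293 cell line | probe or stimulus = sequential submaximal and maximal DAMGO stimulation | compound dosing = one concentration per compound | measured by = Fluo4 Ca2+ flux fluorescence | evaluation = integrated fluorescence ratio relative to baseline, converted to per-well B score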
TRPC4 potent: TRPC4 (mouse) allosteric potentiation. HEK293 TRPC4beta/mu-opioid, DAMGO EC20, Fluo-4 Ca2+ flux; stronger effect = higher value. 0.42% of 310,000 active. Q9QUQ5. B-score at 10 µM;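 active = B-score of calcium response area above 5 SD of library B-scores, with initial fluorescence ratio within 5 SD of library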
TRPC4 spec 2: second check of whether TRPC6 inhibitors also affect mouse TRPC4; shares compounds with TRPC6 inh; HEK293 TRPC4/MOR, membrane potential dye fluorescence; channel activated by saturating DAMGO dose; inhibition, % at 10 µM; 42% of 920 active;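 active = compounds whose fluorescence signal differed from control wells by over 3 SD, either direction, in both duplicate plates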
TRPC4 spec: selectivity of TRPC6 inhibitors: effect on mouse TRPC4 | shares compounds with TRPC6 inh | HEK293 TRPC4/mu-opioid, membrane potential fluorescence | activity change, negative = inhibition, % at 10 µM | 61% of 920 active | AID 2777;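 active = rise or fall in signal beyond 3 SD of buffer-only wells in both replicate plates, either sign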;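 also: integrated kinetic ratio of fluorescence range over baseline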
HEK293 MPD ctr 2-1: second check of TRPC6 inhibitor effects in parental HEK293 cells | shares compounds with TRPC6 inh | parental HEK293 membrane potential dye fluorescence; maximal acetylcholine challenge after compound addition | signal change vs control, % at 10 µM | 31% of 920 active;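 active = membrane potential signal moving either way by over 3 SD of the maximum-effect control, in both duplicate plates, meaning non-specific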
HEK293 MPD ctr-1: counter-screen for TRPC6 inhibitors: effect in parental HEK293 cells | parental HEK293 membrane potential dye fluorescence | shares compounds with TRPC6 inh | 60% of 920 active | AID 2780 | membrane potential signal change, % at 10 µM;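 active = membrane potential signal shifting up or down by more than 3 SD of buffer-only wells, on both duplicate plates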
HEK293 MPD ctr-2: parental HEK293 nonspecific activity of TRPC6 modulators | shares compounds with TRPC6 inh | membrane potential dye fluorescence | membrane potential signal change, % at 10 µM | 51% of 2,400 active | AID 488924;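 active = membrane potential signal moves up or down beyond 5 SD from buffer-only wells, on both duplicate plates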
HEK293 MPD ctr 2-2: second counter-screen for TRPC6 modulators: effect in parental HEK293 cells. shares compounds with TRPC6 inh. membrane potential dye fluorescence; after compound, maximal acetylcholine stimulation. inhibition, % at 10 µM. 14% of 2,400 active;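 active = membrane potential signal drops by more than 5 SD from the mean control signal, in both duplicate plates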
TRPC4/MOR mod: selectivity of TRPC6 modulators against mouse TRPC4; shares compounds with TRPC6 inh; HEK293 TRPC4/mu-opioid, membrane potential fluorescence; percent change from control (negative = decrease, positive = increase), % at 10 µM; 69% of 2,400 active; AID 488927;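 active = membrane potential signal moved up or down beyond 5 SD of buffer control wells, in both duplicate plates, actives on both sides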
TRPC4 ctr inh 2: second check of whether TRPC6 modulators also affect mouse TRPC4. inhibition, % at 10 µM. HEK293 TRPC4/mu-opioid, membrane potential dye fluorescence; stimulated with maximal-effect DAMGO. shares compounds with TRPC6 inh. AID 488928. 55% of 2,400 active;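 active = drop in membrane potential signal beyond 5 SD of the control wells in both duplicate plates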;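 also: TRPC4 counter screen for TRPC6 hits run under conditions tuned for TRPC6 not TRPC4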
TRPC6 block conf: confirmation of mouse TRPC6 inhibitors; inhibition, % at 10 µM; 43% of 3,300 active; shares compounds with TRPC6 inh; HEK293-TRPC6, membrane potential dye, ACh-evoked depolarization;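 active = fluorescence ratio falls more than 5 SD below the full-stimulation control mean, in both duplicate runs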;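 also: integrated fluorescence ratio of peak minus minimum over baseline after agonist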
TRPC6 act conf: confirmation of mouse TRPC6 activators. shares compounds with TRPC6 inh. HEK293-TRPC6 membrane potential dye fluorescence, FDSS. activation, % at 10 µM. 11% of 2,800 active. AID 488961;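 active = ratio signal rise beyond 5 SD above unstimulated control wells' mean, seen in both duplicate runs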
Hits are given with their value; i = inactive; nt = no result given. Sampled rows, rich in hits. Any-hit rate of the full collection: about 2.3%.

SMILES | TRPC6 inh | TRPC6 act | TRPC4 act | TRPC4 inh | TRPC4 potent | HEK293 MPD ctr-2 | HEK293 MPD ctr 2-2 | TRPC4/MOR mod | TRPC4 ctr inh 2 | TRPC6 block conf | TRPC6 act conf | others
CCOc1ccc(CO/N=C/c2c(C)[nH]c(=O)[nH]c2=O)cc1 | i | i | i | i | i | nt | nt | nt | nt | nt | nt
Cc1cccc(NC(=O)CSc2nc3nc(C)cc(C)c3c(=O)[nH]2)c1 | -6.9 | i | i | i | i | nt | nt | nt | nt | i | i | TRPC4 spec 2=i;TRPC4 spec=i;HEK293 MPD ctr 2-1=i;HEK293 MPD ctr-1=i
COc1cc(CCC(=O)OCC(=O)N(CCC#N)c2ccccc2)cc(OC)c1OC | -5.4 | i | i | i | i | i | i | i | i | i | i
Cc1cccc(C)c1Nc1c(-c2ccc(N3CCOCC3)cc2)nc2cnccn12 | -8.3 | i | i | i | i | -236% | i | -42% | 92% | 75% | i
OCCC1CN(Cc2cccc3nonc23)CCN1C1CCCCC1 (stereo not given) | i | i | i | i | i | nt | nt | nt | nt | nt | nt
Cc1cccc2c1Sc1ccccc1CC2=O | i | i | i | i | i | nt | nt | nt | nt | nt | nt
O=C(COC(=O)C1C2CC3OC(=O)C1C3C2)Nc1cccc(Cl)c1 (stereo not given) | i | i | i | i | i | nt | nt | nt | nt | nt | nt
CC1CCCN(C(=O)c2ccc(-c3ccccc3Cl)o2)C1 (stereo not given) | -5.1 | i | i | i | i | i | i | 15% | i | i | nt
COc1ccc(NS(=O)(=O)c2ccc(NC(=O)C(CCSC)NC(N)=O)cc2)cc1 (stereo not given) | i | i | i | i | i | nt | nt | nt | nt | nt | nt
N#Cc1cnn(Cc2ccc(Cl)cc2)c1N | i | i | i | nt | i | nt | nt | nt | nt | nt | nt
CCOc1cc(C(=S)N2CCC(O)CC2)ccc1OS(=O)(=O)c1ccc(Br)cc1 | -8.4 | i | i | i | i | nt | nt | nt | nt | i | i | TRPC4 spec 2=i;TRPC4 spec=i;HEK293 MPD ctr 2-1=i;HEK293 MPD ctr-1=i
OC(C#CCN1CCCCC1)(c1ccccc1)c1ccccc1 | -7.5 | i | i | i | i | nt | nt | nt | nt | 81% | i | TRPC4 spec 2=i;TRPC4 spec=1.1%;HEK293 MPD ctr 2-1=-28%;HEK293 MPD ctr-1=2.4%
O=C(Nc1ccc(N2CCCC2)cc1)c1ccc(Cl)cc1Cl | i | i | i | i | i | nt | nt | nt | nt | nt | nt
COC(=O)c1ccc(COC(=O)CNC(=O)c2cccs2)cc1 | -6.2 | i | i | i | i | i | i | -8.0% | i | i | i
COc1ccc(S(=O)(=O)N2CCOCC2)cc1NC(=O)CSc1n[nH]c(C(C)C)n1 | i | i | i | i | i | nt | nt | nt | nt | nt | nt
COc1cc2ccccc2cc1C(=O)N(CCN(C)C)c1nc2c(OC)ccc(OC)c2s1 | i | i | i | i | i | nt | nt | nt | nt | nt | nt
CCCC/C(O)=C1\C(=O)CC(C)(C)CC1=NCCCCCC(=O)O | i | i | i | i | i | nt | nt | nt | nt | nt | nt
COc1cc(C)ccc1NC(=O)c1ccc(S(=O)(=O)N2CCOCC2)cc1 | -6.1 | i | i | i | i | i | i | i | i | i | i
Cn1c(=O)n(C)c2cc([N+](=O)[O-])c(N3CCN(CCO)CC3)cc21 | -6.8 | i | i | i | i | -370.0% | 70.0% | -49.5% | 42.0% | 44.5% | i
CCCCCCCCCn1c2c(c(=N)c3c1CCC3)CCC2 | -6.3 | i | i | i | i | -169% | i | -21% | 36% | i | i
COc1ccc(CNC(=O)Cc2cccs2)cc1 | i | i | i | i | i | nt | nt | nt | nt | nt | nt
CN(C)CCSc1nc(N)c2c3c(sc2n1)CN(C)CC3 | -8.6 | i | i | i | i | -210% | i | -39% | 46% | 55% | i
COCCOC(=O)c1nccnc1C(=O)Nc1ccc(S(=O)(=O)N2CCOCC2)cc1 | -6.2 | i | i | i | i | i | i | i | i | i | i
Cn1c(=O)[nH]c(=O)c2c1nc(N1CCN(Cc3ccccc3)CC1)n2CCSc1ncccn1 | -7.9 | i | i | i | i | -329% | 96% | -59% | 62% | 58% | i
Cc1csc(NC(=O)CS(=O)(=O)Cc2ccccc2)n1 | i | i | i | i | i | nt | nt | nt | nt | nt | nt
SMILES | TRPC6 inh | TRPC6 act | TRPC4 act | TRPC4 inh | TRPC4 potent | HEK293 MPD ctr-2 | HEK293 MPD ctr 2-2 | TRPC4/MOR mod | TRPC4 ctr inh 2 | TRPC6 block conf | TRPC6 act conf | others
CCCOc1ccc(C(=O)NCC(c2cccs2)N(C)C)cc1OC (stereo not given) | i | i | i | i | i | nt | nt | nt | nt | nt | nt
Cc1ccn2cc(CCNC(=O)CC(C)(C)C)nc2c1 | i | i | i | i | i | nt | nt | nt | nt | nt | nt
CSc1nnc(C)c(/C=C/Nc2ccc(Cl)cc2)n1 | i | 14 | i | i | i | 214.0% | i | 35.5% | i | i | 36.5%
O=C(Cn1cccc1C(=O)c1ccccc1)NCc1cccc(Cl)c1 | i | i | i | i | i | nt | nt | nt | nt | nt | nt
Cc1ccc(Nc2nc3ccccc3c(=O)[nH]2)cc1C | i | i | i | i | i | nt | nt | nt | nt | nt | nt
C(=N\Nc1nc(Nc2ccccc2)nc(N2CCOCC2)n1)/c1c[nH]c2ccccc12 | -6.1 | i | i | i | 11 | i | i | -20% | 49% | 48% | i
O=C(Nc1ccccc1-c1nc2ccccc2s1)C1=COCCO1 | i | i | i | i | i | nt | nt | nt | nt | nt | nt
COC(=O)c1cc2ccsc2n1Cc1cc(=O)n2ccccc2n1 | -5.8 | i | i | i | i | i | i | 8.5% | i | 56% | i
COc1ccc(C(=O)N/C(=C\c2cn(C)c3ccccc23)C(=O)OCCN(C)C)cc1 | -6.1 | i | i | i | i | i | i | i | 53% | 45% | i
